Sampled rows, rich in hits. Any-hit rate of the full collection: about 3.5%.
RGS4 act – potentiators or activators of RGS4; HEK293 M3R/inducible RGS4, carbachol calcium flux Fluo4; stronger effect = lower value; AID 463111; B-score at 10 µM; 310,000 compounds, 0.92% hits;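 active means B-score of the integrated calcium signal more than 4 SD below the library mean, with starting fluorescence not abnormally high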;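 further: negative B-score means reduced calcium response which marks RGS4 activation or potentiation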
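Also added: carbachol at ECmax as muscarinic agonist stimulus; Assay system: HEK293 cells with stable M3R and inducible RGS4; Timing: overnight RGS4 induction, 30 min dye load 37 °C, 20 min compound RT; Measured by: Fluo4-AM (2 µM) calcium-flux fluorescence, kinetic read.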
MrgX1 agonist – human MrgX1 receptor agonism, primary screen; MrgX1-HEK293 cells, Fluo-4 calcium fluorescence, agonist mode; stronger effect = higher value; B-score at 10 µM; 310,000 compounds, 0.44% hits; AID 588627;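 active means calcium response B-score plate-corrected fluorescence ratio at least 3 library SD, with starting fluorescence B-score inside 5 SD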
Target sequence (Q96LB2 whole entry, looked up): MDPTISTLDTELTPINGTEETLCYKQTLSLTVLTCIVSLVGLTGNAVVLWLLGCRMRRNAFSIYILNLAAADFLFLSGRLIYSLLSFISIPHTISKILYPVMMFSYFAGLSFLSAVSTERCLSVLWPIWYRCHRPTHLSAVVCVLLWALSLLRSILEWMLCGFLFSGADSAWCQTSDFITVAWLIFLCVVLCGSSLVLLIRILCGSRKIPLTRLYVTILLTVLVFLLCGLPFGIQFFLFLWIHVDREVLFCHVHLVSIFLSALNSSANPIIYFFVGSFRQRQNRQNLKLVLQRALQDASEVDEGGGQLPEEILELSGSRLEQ
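Test system: HEK293 cells stably expressing human MrgX1 receptor; amount: 15,000 cells per well; doses: compound delivered in addition one of three; times: overnight plating before 1 h dye loading; detection: Fluo-4 NW calcium-flux fluorescence, kinetic read; read-out basis: B-scored fluorescence response ratio; controls: positive and negative controls per plate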
MrgX1 antagonist – human MrgX1 receptor antagonism, primary screen; 310,000 compounds, 1.3% hits; Q96LB2; MRGX1-HEK293 calcium flux, Fluo-4, BAM8-22 antagonism; stronger effect = lower value; B-score at 10 µM; AID 588676;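 active means calcium-response B-score plate-corrected more than 3 library SD below zero, starting fluorescence within 5 deviations, no agonist response on first addition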;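 further: peak minus trough fluorescence over baseline after final BAM8-22 challenge near maximal dose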
RGS4 block – inhibitors of human RGS4 | P49798 | HEK293 M3R/RGS4 inducible, Fluo-4 calcium flux; stronger effect = higher value; triggered by carbachol at its EC20 | B-score at 10 µM | 310,000 compounds, 0.45% hits | AID 463165;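 active means B-score, a plate-corrected calcium signal, over three deviations above library mean, with baseline fluorescence within five deviations of library mean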;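 further: RGS4 expression induced by doxycycline in cells with stable M3 receptor; B-score is computed from the integrated fluorescence ratio over baseline after carbachol; higher B-score means a larger calcium signal and so more RGS4 inhibition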
Target sequence (P49798 whole entry, looked up): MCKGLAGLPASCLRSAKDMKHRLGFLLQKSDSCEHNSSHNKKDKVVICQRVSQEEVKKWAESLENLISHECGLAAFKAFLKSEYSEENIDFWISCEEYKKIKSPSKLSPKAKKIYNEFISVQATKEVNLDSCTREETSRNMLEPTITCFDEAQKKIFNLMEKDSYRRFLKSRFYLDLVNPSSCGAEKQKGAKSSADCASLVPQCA
MrgX1 PAM – allosterically activates human MrgX1 receptor signaling | B-score at 10 µM | 310,000 compounds, 0.63% hits | MrgX1-HEK293, Fluo-4 calcium flux, FDSS; stronger effect = higher value | Q96LB2 | AID 588675;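 active means plate-corrected calcium response at least 3 library SD above typical, normal starting fluorescence, not activating the receptor alone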;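 further: compound read alongside a low EC10 to EC30 dose of BAM8-22 agonist; peak minus trough fluorescence over baseline measured at the second addition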
Numbers stand for hits; 0 = inactive; - = no result given.

SMILES | RGS4 act | MrgX1 agonist | MrgX1 antagonist | RGS4 block | MrgX1 PAM
Cc1ccc(S(=O)(=O)c2c(N)n(Cc3ccco3)c3nc4ccccc4nc23)cc1C | 0 | 0 | -4.77 | 0 | 0
Cc1cccnc1NC(=O)c1cccc(S(=O)(=O)NCc2ccccc2)c1 | 0 | 0 | 0 | 0 | 0
COC(=O)[C@H]1[C@@H](C)N(Cc2ccccc2)C(=O)N[C@H]1c1cccc(C(F)(F)F)c1 | 0 | 0 | 0 | 0 | 0
Cc1ccc(C(O)(CCN2CCCCC2)c2ccccc2)cc1 (configuration not stated) | -7.6 | 0 | 0 | 0 | 0
O=C(N/N=C\c1cn[nH]c1-c1ccc(Cl)cc1)c1cccs1 | 0 | 0 | 0 | 0 | 0
O=C(O)CCCN1C(=O)/C(=C/c2ccncc2)SC1=S | 0 | 0 | 0 | 0 | 0
COc1ccc(Cl)cc1NC(=O)CN(C)C(=O)c1ccc(N2CCCCCC2)c([N+](=O)[O-])c1 | 0 | 0 | -6.58 | 0 | 0
CCOc1ccc(C(=O)NNC2CC(=O)N(CCc3ccccc3)C2=O)cc1OC (configuration not stated) | 0 | 0 | -5.5 | 0 | 0
Cn1ncc(Cl)c1C(=O)Nc1nc2ccc(Cl)cc2s1 | 0 | 0 | 0 | 0 | 0
CCCC(O)(CCN1CCCCC1)c1ccc(OCC)cc1 (configuration not stated) | 0 | 0 | 0 | 0 | 0
O=C(NCc1ccc(S(=O)(=O)NC2CCCCC2)s1)c1ccccc1 | 0 | 0 | 0 | 0 | 0
CCN(CC)c1ccc(NC(=O)CNCc2ccccc2Cl)c(C)c1 | 0 | 0 | 0 | 0 | 0
O=C(Cn1c(CO)nc2ccccc21)NC1CCCCCC1 | 0 | 0 | -10.2 | 0 | 0
CC(C)[C@H](NC(=O)c1ccco1)C(=O)NCc1ccccc1 | 0 | 0 | 0 | 0 | 0
O=C(O)c1cccc(-c2ccc(/C=N/Nc3ccc([N+](=O)[O-])cc3)o2)c1 | 0 | 0 | -7 | 0 | 0
CCCCC(NC(=O)CCc1c(C)c2cc3c4c(oc3c(C)c2oc1=O)CCCC4)C(=O)O (configuration not stated) | 0 | 0 | 0 | 0 | 0
CC(C)Oc1ccc(OCCCN2CCCCCC2)cc1 | -7.21 | 0 | 0 | 0 | 0
O=C(CCN1CCc2ccccc21)c1ccc2c(c1)OCCO2 | 0 | 0 | 0 | 0 | 0
O=S(=O)(Nc1cc(Cl)ccc1N1CCCCC1)c1cccs1 | 0 | 0 | -13 | 0 | 0
COc1cc(S(=O)(=O)Nc2ccc(C)cc2)ccc1N=Cc1c(C)c(C#N)c(=O)n(C)c1O | -8.6 | 0 | 0 | 0 | 0
CCCn1c(=O)c(C(=O)NCCc2ccc(OC)cc2)c(O)c2ccccc21 | 0 | 0 | 0 | 0 | 7
Cc1c(O)ccc2cc(S(=O)(=O)c3ccccc3)c(=O)oc12 | -7.77 | 0 | 0 | 0 | 0
COc1ccc(CN(CCC(c2ccccc2)c2ccc(OC(C)C)cc2)C(=O)CCl)cc1OC (configuration not stated) | -7.1 | 0 | 0 | 0 | 10
CCCCNC(=O)C(NS(=O)(=O)c1cccc2nsnc12)c1ccccc1 (configuration not stated) | 0 | 0 | 0 | 0 | 0
COc1cc(C)c(C(=O)CSc2nnc(CNC(=O)c3ccco3)n2C)cc1C | 0 | 0 | 0 | 0 | 0
SMILES | RGS4 act | MrgX1 agonist | MrgX1 antagonist | RGS4 block | MrgX1 PAM
CCOc1ccc(/C=C2/SC(=O)NC2=S)cc1 | 0 | 32 | 0 | 0 | 0
O=S(=O)(c1ccccc1F)N1CCN(Cc2nc3ccccc3[nH]2)CC1 | 0 | 0 | 0 | 0 | 0
Clc1cccc(CN2CCSCC2)c1 | 0 | 0 | 0 | 0 | 0
CCCc1nc2ccccc2c(=O)n1NC(=O)c1c(O)c2ccccc2n(C)c1=O | 0 | 0 | 0 | 0 | 10
CC(C)Cc1nnc(NC(=O)CN2C(=O)NC3(CC(C)CC(C)(C)C3)C2=O)s1 (configuration not stated) | 0 | 0 | 0 | 0 | 0
Cc1ccc(/C=C2/Sc3ccccc3N(CC(=O)NCC3CCCO3)C2=O)cc1 (configuration not stated) | -7.4 | 0 | 0 | 0 | 0
Cc1c(C(=O)Nc2ccc(Cl)cc2)c2ccccn2c1C(=O)c1ccc(F)cc1 | -9.1 | 0 | 0 | 0 | 0
COc1ccccc1NS(=O)(=O)c1ccc(C)c(C(=O)NCCCN2CCCC2=O)c1 | 0 | 0 | -9.1 | 0 | 0
O=C(NCCc1ccc(F)cc1)c1ccc(NS(=O)(=O)c2ccc3[nH]c(=O)[nH]c3c2)cc1 | 0 | 0 | 0 | 0 | 0
N#CCC(=O)Nc1ccc(C(=O)Nc2cccc(S(N)(=O)=O)c2)cc1 | 0 | 0 | 0 | 0 | 0
CCOC(=O)c1cc(-c2ccco2)nn1-c1ccc(C)cc1 | 0 | 0 | 0 | 0 | 0
CCOc1ccccc1N1CCN(Cc2cccc(OC)c2OC)CC1 | 0 | 0 | 0 | 0 | 0
CCC1(c2ccccc2)NC(=O)N(CC(=O)NCCN2C(=O)S/C(=C\c3cccnc3)C2=O)C1=O (configuration not stated) | 0 | 0 | 0 | 0 | 0
O=C(Nc1ccc(CN2CCOCC2)cc1)c1ccc(Cl)cc1 | 0 | 0 | 0 | 0 | 0
CCCC(C)NC(=O)COC(=O)c1cc(Br)c(Br)s1 (configuration not stated) | 0 | 0 | 0 | 0 | 0
O=C1Nc2ccccc2C1=Nc1cccc([N+](=O)[O-])c1 | 0 | 0 | 0 | 0 | 0
Cc1ccc(C(=O)N(c2ccccc2)C2CC(C)N(C(=O)c3ccco3)c3ccccc32)cc1 (configuration not stated) | 0 | 0 | 0 | 0 | 17
C/C(=N\NC(=S)NCc1ccccc1)c1ccco1 | 0 | 0 | 0 | 0 | 8.1
COc1ccccc1C(=O)NNC1=C(C(=O)C(F)(F)F)CCC1 | 0 | 39 | 0 | 0 | 0
COC(=O)c1ccc(CN2CCC(CO)(CCOc3ccccc3)CC2)cc1 | -6.95 | 0 | 0 | 0 | 0
COc1ccc(C)cc1-n1nnnc1SCC(=O)Nc1cc(C)on1 | 0 | 0 | 0 | 0 | 0
CC(C)NC(=O)CSc1c2c(nc3ccccc13)CCCC2 | 0 | 0 | 0 | 0 | 0
CCN(CC)CCCNC(=O)c1ccc(N2CCCCC2)c(NS(=O)(=O)c2ccc(C)cc2)c1 | 0 | 27 | 0 | 0 | 0
O=C(Cc1cccs1)NNC(=S)NCc1ccco1 | -8.2 | 0 | 0 | 0 | 0
CC(=O)OCCCN(C)CC/C=C1/c2ccccc2CSc2ccccc21 | -7.9 | 0 | 0 | 0 | 0
SMILES | RGS4 act | MrgX1 agonist | MrgX1 antagonist | RGS4 block | MrgX1 PAM
O=C(/C=C/c1cccc(Cl)c1)NCCCN1CCOCC1 | 0 | 0 | 0 | 0 | 0
Cn1c(SCc2ccccc2)nnc1-c1ccco1 | 0 | 0 | 0 | 0 | 0
O=C1C2C(c3ccccc3)CC=CC2[C@H](c2cccc([N+](=O)[O-])c2)N1Cc1ccccc1 (some centres not stated) | 0 | 0 | 0 | 0 | 0
O=Cc1nc(-c2ccccc2Cl)n2ccccc12 | 0 | 0 | -6.3 | 0 | 0
Cc1cc(C(=O)CSc2nncs2)c(C)n1-c1c(C)n(C)n(-c2ccccc2)c1=O | -9.4 | 0 | 0 | 0 | 0
CCc1ccc(S(=O)(=O)Nc2cc3c(cc2C)n(C)c(=O)n3C)cc1 | 0 | 0 | 0 | 0 | 0
